How the values were obtained:
[1] = species: Homo sapiens; assay: Selectivity ratio of Ki for human DAT to Ki for human NET
[2] = target: Sodium-dependent noradrenaline transporter (Homo sapiens, UniProt P23975); assay: Displacement of [3H]nisoxetine from human NET expressed in HEK293 cells; type: cell-based
Outline: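 Membranes from HEK-293 cells stably expressing hNET (grown in DMEM, 10% FBS, Geneticin), 30–70 µg protein per tube, with [3H]nisoxetine. Buffer: 53 mM Tris, 320 mM NaCl, 5.3 mM KCl, pH 7.4 at 4 °C. Incubated 4 h at 4 °C. Competitor tested at 12 concentrations, 10^-13 to 10^-5 M, in triplicate. Filtered on PEI-soaked GF/B filters. Ki given as geometric mean of ≥3 assays.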

[3] = target: Sodium-dependent serotonin transporter (Homo sapiens, UniProt P31645); assay: Displacement of [3H]citalopram from human SERT expressed in HEK293 cells; type: cell-based
Outline: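 Membranes from HEK-293 cells stably expressing hSERT, 30–70 µg protein, with [3H]citalopram. Buffer: 53 mM Tris, 126 mM NaCl, 5.3 mM KCl, pH 7.9. Incubated 2 h at room temperature. Competitor tested at 12 concentrations, 10^-13 to 10^-5 M, in triplicate. Ended by cold-buffer vacuum filtration on 0.3% PEI-soaked GF/B filters. Ki given as geometric mean of ≥3 separate assays.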

[4] = species: Homo sapiens; assay: Selectivity ratio of Ki for human SERT to Ki for human NET
[5] = target: Sodium-dependent dopamine transporter (Homo sapiens, UniProt Q01959); assay: Displacement of [125I]RTI-55 from human DAT expressed in HEK-293 cells
Sodium-dependent dopamine transporter, sequence (Q01959 whole entry): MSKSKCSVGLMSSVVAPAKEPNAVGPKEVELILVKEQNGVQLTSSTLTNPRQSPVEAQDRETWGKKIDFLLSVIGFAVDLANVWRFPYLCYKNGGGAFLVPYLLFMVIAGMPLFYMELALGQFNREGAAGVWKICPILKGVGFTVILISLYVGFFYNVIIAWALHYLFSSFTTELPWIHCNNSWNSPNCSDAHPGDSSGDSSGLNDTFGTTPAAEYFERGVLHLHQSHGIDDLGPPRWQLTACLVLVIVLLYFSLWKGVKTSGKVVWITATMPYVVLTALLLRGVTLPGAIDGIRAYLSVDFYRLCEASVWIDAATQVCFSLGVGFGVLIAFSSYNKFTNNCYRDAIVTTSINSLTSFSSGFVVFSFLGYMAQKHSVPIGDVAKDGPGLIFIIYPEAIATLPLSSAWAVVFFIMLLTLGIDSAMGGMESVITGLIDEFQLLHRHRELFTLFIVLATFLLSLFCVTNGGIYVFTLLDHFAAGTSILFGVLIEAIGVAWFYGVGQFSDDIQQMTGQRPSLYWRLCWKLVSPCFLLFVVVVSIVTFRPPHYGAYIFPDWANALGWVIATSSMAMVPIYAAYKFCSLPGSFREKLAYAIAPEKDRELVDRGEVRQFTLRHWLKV

Sodium-dependent noradrenaline transporter, sequence (P23975 whole entry): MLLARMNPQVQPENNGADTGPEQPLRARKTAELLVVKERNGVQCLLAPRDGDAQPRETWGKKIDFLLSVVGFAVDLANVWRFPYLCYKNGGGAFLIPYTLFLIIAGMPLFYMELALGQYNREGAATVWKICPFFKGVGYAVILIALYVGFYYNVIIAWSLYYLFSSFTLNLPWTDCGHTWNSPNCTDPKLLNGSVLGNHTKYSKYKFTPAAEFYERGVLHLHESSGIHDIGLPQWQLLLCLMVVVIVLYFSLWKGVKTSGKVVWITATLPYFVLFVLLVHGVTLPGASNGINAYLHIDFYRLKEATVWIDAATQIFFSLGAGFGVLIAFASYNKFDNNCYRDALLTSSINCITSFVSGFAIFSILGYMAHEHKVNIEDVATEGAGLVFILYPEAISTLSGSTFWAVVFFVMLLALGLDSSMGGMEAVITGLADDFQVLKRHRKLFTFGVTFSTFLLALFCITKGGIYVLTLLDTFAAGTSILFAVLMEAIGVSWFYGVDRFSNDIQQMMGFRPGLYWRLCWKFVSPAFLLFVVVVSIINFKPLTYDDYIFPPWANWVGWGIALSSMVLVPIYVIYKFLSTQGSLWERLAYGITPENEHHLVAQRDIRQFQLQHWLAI
Sodium-dependent serotonin transporter, sequence (P31645 whole entry): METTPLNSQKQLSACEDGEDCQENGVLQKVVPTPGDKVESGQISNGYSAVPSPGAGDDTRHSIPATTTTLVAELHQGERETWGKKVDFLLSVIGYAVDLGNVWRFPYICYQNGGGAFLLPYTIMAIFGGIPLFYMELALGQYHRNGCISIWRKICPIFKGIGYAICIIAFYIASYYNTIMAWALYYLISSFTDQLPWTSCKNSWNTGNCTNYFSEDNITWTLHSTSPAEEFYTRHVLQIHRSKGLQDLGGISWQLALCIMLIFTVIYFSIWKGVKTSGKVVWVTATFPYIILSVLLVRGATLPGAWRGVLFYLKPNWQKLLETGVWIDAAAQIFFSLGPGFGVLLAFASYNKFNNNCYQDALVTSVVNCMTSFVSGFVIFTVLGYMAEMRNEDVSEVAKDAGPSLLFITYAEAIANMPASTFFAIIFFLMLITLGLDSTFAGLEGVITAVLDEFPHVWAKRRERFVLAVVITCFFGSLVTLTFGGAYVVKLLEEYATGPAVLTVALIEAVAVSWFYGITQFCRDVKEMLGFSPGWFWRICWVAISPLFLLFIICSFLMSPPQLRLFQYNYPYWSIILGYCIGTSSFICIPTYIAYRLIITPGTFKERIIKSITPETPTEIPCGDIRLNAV

Compound	Ratio Ki [1]	Ki [2] [nM]	Ki [3] [nM]	Ratio Ki [4]	Ki [5] [nM]
COC(=O)c1ccccc1S[C@@H](c1ccccc1)[C@@H]1CNCCO1	> 20000	1.35	498	369	> 30000
COc1ccccc1O[C@@H](c1ccccc1)[C@@H]1CNCCO1	> 10000	0.95	185	195	> 10000
CSc1ccccc1O[C@@H](c1ccccc1)[C@@H]1CNCCO1	> 3000	2.06	90.9	44	> 6000
COC(=O)c1ccccc1O[C@@H](c1ccccc1)[C@@H]1CNCCO1	> 2000	1.32	614	465	> 3000

More lines, in order of falling Ki [2], values ahead:

Ratio Ki [1]	Ki [2] [nM]	Ki [3] [nM]	Ratio Ki [4]	Ki [5] [nM]	Compound
> 7000	1.21	121	100	> 9000	FCCCOc1ccccc1S[C@@H](c1ccccc1)[C@@H]1CNCCO1
> 10000	1	733	733	> 10000	FCCOc1ccccc1S[C@@H](c1ccccc1)[C@@H]1CNCCO1
> 4000	0.76	9.69	13	> 4000	COc1ccccc1S[C@@H](c1ccccc1)[C@@H]1CNCCO1
